Source: ChEMBL document CHEMBL1137225, “Synthesis of analogues of Congo red and evaluation of their anti-prion activity” (2004)

Tests used:
Type in all cases: functional
SMB = assay: (§1) Compound was tested for the inhibition of PrP-res formation in SMB cells at 50 uM; settings: Mus musculus
Summary of the method: (§2)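 Persistently scrapie-infected mouse SMB cells in 199 medium with 10% FCS, 5% newborn calf serum, 37 °C, 5% CO2; plated at 50% confluency, attached 24 h, then given fresh medium with compound diluted from 10 mM DMSO stock for 4 days. Lysates digested with proteinase K (80 μg/mL, 1 h, 37 °C); PrP-res detected by DR1 western blot, ECL, densitometry.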

[1] = target: Major prion protein (Mus musculus) (UniProt P04925); assay: Inhibition of PrP-res formation in SMB (Scrapie mouse brain) cells at 10 uM; summary of the method: as §2
[2] = target: Major prion protein (Mus musculus) (UniProt P04925); assay: Inhibition of PrPC polymerization by PrP-res at 100 uM; design: scale not given: the % may be the effect or the level left
Summary of the method: (§3)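 Substrate recombinant mouse PrP refolded without metal ions (50 μg), preincubated with compound (100 μM) in 500 μL H2O pH 6.5 for 30 min; seeded with aged Mn2+-refolded mouse PrP (10 μg). Turbidity read at 325 nm (5-mm cuvette) immediately and after 5 min; absorbance increase expressed as percentage of DMSO control.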

[3] = Effective dose required for the inhibition of PrP-res formation in SMB cells; value ranges from 25-50 nM; settings: Mus musculus, read-out: ED50 (the source's name); summary of the method: as §2
[4] = Compound was tested for the ability to inhibit the polymerization of PrPC by PrP-res at 100 uM; value ranges from 17-50 %; design: scale not given: the % may be the effect or the level left; summary of the method: as §3
[5] = Compound was tested for the inhibition of PrP-res formation in SMB cells at 2 uM; settings: Mus musculus; summary of the method: as §2
[6] = as §1; settings: Mus musculus; summary of the method: as §2
[7] = Effective dose required for the inhibition of PrP-res formation in SMB cells; settings: Mus musculus, read-out: ED50 (the source's name); summary of the method: as §2

Major prion protein (Mus musculus), sequence (P04925 whole entry): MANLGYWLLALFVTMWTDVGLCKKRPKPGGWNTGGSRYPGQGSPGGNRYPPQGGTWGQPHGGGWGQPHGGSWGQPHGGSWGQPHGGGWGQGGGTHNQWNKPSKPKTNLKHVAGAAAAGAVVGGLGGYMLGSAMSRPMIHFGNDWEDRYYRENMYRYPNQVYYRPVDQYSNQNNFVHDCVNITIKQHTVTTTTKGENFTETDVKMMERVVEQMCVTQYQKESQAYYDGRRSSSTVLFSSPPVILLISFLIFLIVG

O=C(O)c1cc(NS(=O)(=O)c2ccc(-c3ccc(S(=O)(=O)Nc4cc(C(=O)O)cc(C(=O)O)c4)cc3)cc2)cc(C(=O)O)c1
inhibition (SMB): Negative
inhibition [1]: Negative
Control [2]: 2%

O=C(Oc1ccccc1)c1ccc(NS(=O)(=O)c2ccc(-c3ccc(S(=O)(=O)Nc4ccc(C(=O)Oc5ccccc5)c(O)c4)cc3)cc2)cc1O
inhibition (SMB): Negative
inhibition [1]: Negative
Control [2]: 90%

COC(=O)c1ccc(/N=C/c2ccc(/C=N/c3ccc(C(=O)OC)cc3O)cc2)c(O)c1
inhibition (SMB): Negative
inhibition [1]: Negative
Control [2]: 140%

CCOC(=O)c1cc(/N=C/c2ccc(/C=N/c3ccc(O)c(C(=O)OCC)c3)cc2)ccc1O
inhibition [1]: Negative
Control [2]: 60%

O=[N+]([O-])c1ccc(/N=C/c2ccc(/C=N/c3ccc([N+](=O)[O-])cc3O)cc2)c(O)c1
inhibition [1]: Negative
Control [2]: 109%

O=C(Nc1ccccc1)c1ccc(-c2ccc(C(=O)Nc3ccccc3)cc2)cc1
inhibition [1]: Negative
Control [2]: 171%

O=C(Nc1ccc([N+](=O)[O-])cc1O)c1ccc(-c2ccc(C(=O)Nc3ccc([N+](=O)[O-])cc3O)cc2)cc1
inhibition [1]: Negative
Control [2]: 160%

COC(=O)c1ccc(NC(=O)c2ccc(-c3ccc(C(=O)Nc4ccc(C(=O)OC)cc4O)cc3)cc2)c(O)c1
inhibition [1]: Positive
EC50 [3]: 50 nM
Control [4]: 50%

Oc1ccc(/C=C/c2ccc(/C=C/c3ccc(O)cc3)cc2)cc1
inhibition at 2 µM [5]: 5%

Oc1ccc(/N=C/c2ccc(/C=N/c3ccc(O)cc3)cc2)cc1
inhibition [1]: Negative
Control [2]: 240%

O=C(O)c1ccc(/N=C/c2ccc(/C=N/c3ccc(C(=O)O)cc3)cc2)cc1
inhibition [1]: Negative
Control [2]: 12%

COC(=O)c1ccc(/N=C/c2ccc(-c3ccc(/C=N/c4ccc(C(=O)OC)cc4O)cc3)cc2)c(O)c1
inhibition at 50 µM [6]: 53%
inhibition [1]: Negative
Control [2]: 49%

O=C(Oc1ccccc1)c1ccc(/N=C/c2ccc(/C=N/c3ccc(C(=O)Oc4ccccc4)c(O)c3)cc2)cc1O
inhibition (SMB): Negative
inhibition [1]: Negative
Control [2]: 113%

O=C(O)c1ccc(NCc2ccc(CNc3ccc(C(=O)O)cc3O)cc2)c(O)c1
inhibition [1]: Negative
Control [2]: 79%

Oc1ccccc1/N=C/c1ccc(-c2ccc(/C=N/c3ccccc3O)cc2)cc1
inhibition [1]: Negative
Control [2]: 281%

COC(=O)c1cc(NC(=O)c2ccc(-c3ccc(C(=O)Nc4ccc(O)c(C(=O)OC)c4)cc3)cc2)ccc1O
inhibition [1]: Positive
EC50 [7]: 5000 nM
Control [2]: 249%

N#Cc1ccc(/N=C/c2ccc(/C=N/c3ccc(C#N)cc3)cc2)cc1
inhibition [1]: Positive
EC50 [7]: 500 nM
Control [2]: 81%

COC(=O)c1ccc(NC(=O)c2ccc(-c3ccc(C(=O)Nc4ccc(C(=O)OC)c(OC)c4)cc3)cc2)cc1OC
inhibition [1]: Positive
EC50 [7]: 250 nM
Control [2]: 70%

O=C(O)c1cc(/C=C/c2ccc(/C=C/c3ccc(O)c(C(=O)O)c3)cc2)ccc1O
inhibition at 50 µM [6]: 3%
inhibition [1]: Negative
Control [2]: 72%

COC(=O)c1ccc(OC)c(/N=C/c2ccc(-c3ccc(/C=N/c4cc(C(=O)OC)ccc4OC)cc3)cc2)c1
inhibition [1]: Negative

C(=N\c1ccccc1)/c1ccc(/C=N/c2ccccc2)cc1
inhibition [1]: Negative

COC(=O)c1ccc(NC(=O)c2ccc(C(=O)Nc3ccc(C(=O)OC)cc3O)cc2)c(O)c1
inhibition [1]: Positive
EC50 [7]: 5000 nM
Control [2]: 62%

COC(=O)c1ccc(OC)c(NCc2ccc(CNc3cc(C(=O)OC)ccc3OC)cc2)c1
inhibition [1]: Positive
EC50 [7]: 250 nM
Control [2]: 20%

O=C(O)c1ccc(C/N=C/c2ccc(/C=N/Cc3ccc(C(=O)O)cc3)cc2)cc1
inhibition [1]: Negative
Control [2]: 117%

O=C(O)c1cc(NC(=O)c2ccc(C(=O)Nc3cc(C(=O)O)cc(C(=O)O)c3)cc2)cc(C(=O)O)c1
inhibition [1]: Negative
Control [2]: 1%

O=C(O)c1cc(/N=C/c2ccc(/C=N/c3ccc(O)c(C(=O)O)c3)cc2)ccc1O
inhibition [1]: Negative
Control [2]: 53%

O=C(O)c1ccc(/N=C/c2ccc(-c3ccc(/C=N/c4ccc(C(=O)O)cc4O)cc3)cc2)c(O)c1
inhibition [1]: Positive
Control [2]: 62%

N#Cc1ccc(/N=C/c2ccc(/C=N/c3ccc(C#N)c4ccccc34)cc2)c2ccccc12
inhibition [1]: Negative
Control [2]: 148%

CCOC(=O)c1ccc(/N=C/c2ccc(/C=N/c3ccc(C(=O)OCC)c(O)c3)cc2)cc1O
inhibition [1]: Negative
Control [2]: 92%

COC(=O)c1ccc(NC(=O)c2ccc(-c3ccc(C(=O)Nc4ccc(C(=O)OC)c(O)c4)cc3)cc2)cc1O
inhibition [1]: Negative
Control [2]: NR

N#Cc1ccc(NC(=O)c2ccc(C(=O)Nc3ccc(C#N)cc3)cc2)cc1
inhibition [1]: Negative
Control [2]: 68%

COC(=O)c1ccc(/N=C/c2ccc(/C=N/c3ccc(C(=O)OC)c(O)c3)cc2)cc1O
inhibition [1]: Negative
Control [2]: 113%

COC(=O)c1ccc(OC)c(NC(=O)c2ccc(C(=O)Nc3cc(C(=O)OC)ccc3OC)cc2)c1
inhibition [1]: Negative
Control [2]: 70%

N#Cc1ccc(NC(=O)c2ccc(-c3ccc(C(=O)Nc4ccc(C#N)cc4)cc3)cc2)cc1
inhibition [1]: Negative
Control [2]: 196%

Cc1ccc(/N=C/c2ccc(/C=N/c3ccc(C)cc3O)cc2)c(O)c1
inhibition [1]: Negative
Control [2]: 230%

C(=N\c1ccccc1)/c1ccc(-c2ccc(/C=N/c3ccccc3)cc2)cc1
inhibition [1]: Negative
Control [2]: 315%

O=C(O)c1ccc(/N=C/c2ccc(/C=N/c3ccc(C(=O)O)cc3O)cc2)c(O)c1
inhibition (SMB): Negative
inhibition [1]: Negative
Control [2]: 35%

Oc1ccccc1NCc1ccc(CNc2ccccc2O)cc1
inhibition [1]: Positive
EC50 [7]: 2500 nM
Control [2]: 240%

COC(=O)c1ccc(OC)c(/N=C/c2ccc(/C=N/c3cc(C(=O)OC)ccc3OC)cc2)c1
inhibition (SMB): Negative
inhibition [1]: Negative
Control [2]: 47%

COC(=O)c1ccc(NCc2ccc(CNc3ccc(C(=O)OC)cc3O)cc2)c(O)c1
inhibition [1]: Positive
EC50 [7]: 75 nM
Control [2]: 166%

COc1cc(NC(=O)c2ccc(-c3ccc(C(=O)Nc4ccc(C(=O)O)c(OC)c4)cc3)cc2)ccc1C(=O)O
inhibition [1]: Negative
Control [2]: 472%

COC(=O)c1ccc(NS(=O)(=O)c2ccc(-c3ccc(S(=O)(=O)Nc4ccc(C(=O)OC)cc4O)cc3)cc2)c(O)c1
inhibition at 50 µM [6]: 77%
inhibition [1]: Negative
Control [2]: 30%

COc1ccc(C(=O)O)cc1NS(=O)(=O)c1ccc(-c2ccc(S(=O)(=O)Nc3cc(C(=O)O)ccc3OC)cc2)cc1
inhibition at 50 µM [6]: 33%
inhibition [1]: Negative
Control [2]: 62%

Oc1ccccc1/N=C/c1ccc(/C=N/c2ccccc2O)cc1
inhibition [1]: Negative
Control [2]: 85%

COC(=O)c1ccc(OC)c(NS(=O)(=O)c2ccc(-c3ccc(S(=O)(=O)Nc4cc(C(=O)OC)ccc4OC)cc3)cc2)c1
inhibition (SMB): Negative
inhibition [1]: Negative
Control [2]: 77%

COC(=O)c1cc(NC(=O)c2ccc(C(=O)Nc3cc(C(=O)OC)cc(C(=O)OC)c3)cc2)cc(C(=O)OC)c1
inhibition [1]: Positive
EC50 [7]: 250 nM
Control [2]: 147%

O=C(Nc1ccccc1)c1ccc(C(=O)Nc2ccccc2)cc1
inhibition [1]: Negative
Control [2]: 54%

O=C(Nc1ccc([N+](=O)[O-])cc1O)c1ccc(C(=O)Nc2ccc([N+](=O)[O-])cc2O)cc1
inhibition [1]: Negative
Control [2]: 15%

COC(=O)c1ccc(NC(=O)c2ccc(C(=O)Nc3ccc(C(=O)OC)cc3)cc2)cc1
inhibition [1]: Negative
Control [2]: 100%

COC(=O)c1cc(/N=C/c2ccc(/C=N/c3ccc(O)c(C(=O)OC)c3)cc2)ccc1O
inhibition [1]: Negative

Oc1ccc(/N=C/c2ccc(-c3ccc(/C=N/c4ccc(O)cc4)cc3)cc2)cc1
inhibition [1]: Positive
EC50 [7]: 250 nM
Control [2]: 104%

O=C(O)c1ccc(NS(=O)(=O)c2ccc(-c3ccc(S(=O)(=O)Nc4ccc(C(=O)O)cc4O)cc3)cc2)c(O)c1
inhibition (SMB): Negative
inhibition [1]: Negative
Control [2]: 12%

COc1ccc(C(=O)O)cc1/N=C/c1ccc(/C=N/c2cc(C(=O)O)ccc2OC)cc1
inhibition [1]: Negative
Control [2]: 11%

O=C(Nc1ccccc1O)c1ccc(-c2ccc(C(=O)Nc3ccccc3O)cc2)cc1
inhibition [1]: Negative
Control [2]: 430%
